From PubChem BioAssay
FGF22 binding: binders of human FGF22 protein, primary screen, FGF22 synaptogenesis inhibitor project, biophysical, thermal shift, single point; AID 651658, 2012; 340,000 tested, 1.5% active; recombinant FGF22 thermal shift, SYPRO orange fluorescence; percent of sucrose octasulfate shift, DMSO zero; activity (Tm shift, normalised), % at 9.99 µM; Fibroblast growth factor 22 (Homo sapiens), Q9HCT0;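 active means mean Tm shift, scaled 0 neutral to 100 positive control, at about 1.3% or above, every replicate too, limit read from the data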
Target sequence (Q9HCT0 whole entry, looked up): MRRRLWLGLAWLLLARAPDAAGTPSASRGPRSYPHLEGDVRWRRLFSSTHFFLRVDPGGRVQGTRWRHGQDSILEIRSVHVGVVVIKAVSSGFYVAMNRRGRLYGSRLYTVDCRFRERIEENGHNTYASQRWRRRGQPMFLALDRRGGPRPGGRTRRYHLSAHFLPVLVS
697 NFkB inh: inhibitors of PMA/ionomycin-induced NF-kB reporter, 697 cells, primary screen, B-cell NF-kB inhibitor project, cell-based, luminescence, uHTS; AID 435022, 2010; 697 B-cell NF-kB luciferase reporter, 16 h; inhibition, % at 4 µM; 330,000 tested, 0.33% active; in the data active means inhibition above about 35%
Jurkat NFkB inh: inhibitors of induced NF-kB luciferase reporter, primary screen, TCR NF-kB activation inhibitor project, cell-based, luminescence, uHTS. Jurkat, PMA/ionomycin-induced NF-kB luciferase reporter. inhibition, % at 4 µM. 330,000 tested, 0.53% active; in the data active means inhibition above about 50%
miR122 inh: miR-122 Renilla sensor signal increase in Huh7, primary screen, miR-122 inhibitor project, cell-based, single point, plate reader; Huh7 miR-122 Renilla luciferase sensor, 48 h; neutral wells = 0, positive control = 100; activation (reporter increase), % at 12.5 µM; 340,000 tested, 0.3% active; AID 602342, 2012;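 active means mean replicate activation score at least 90 and every replicate individually at or above 90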;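 further: higher luciferase means less miR-122 activity so hits act as miR-122 inhibitors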
NR2E3 ag-1: NR2E3 agonists in two-hybrid cells, primary screen, cell-based, luminescence, CHO-S, Gal4-NCOR/VP16-NR2E3; Photoreceptor-specific nuclear receptor (Homo sapiens), Q9Y5X4; luciferase; inhibition of corepressor binding, % at 3.98 µM; 360,000 tested, 0.35% active;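 active means inhibition above the mean of all tested compounds plus 3 SD, cut at about 70% in these data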;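 further: 0% = DMSO with NR2E3 transfected cells and 100% = cells lacking NR2E3 construct; higher means lower luciferase signal from less NR2E3 corepressor binding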
Target sequence (Q9Y5X4 whole entry, looked up, the tested form may be a part): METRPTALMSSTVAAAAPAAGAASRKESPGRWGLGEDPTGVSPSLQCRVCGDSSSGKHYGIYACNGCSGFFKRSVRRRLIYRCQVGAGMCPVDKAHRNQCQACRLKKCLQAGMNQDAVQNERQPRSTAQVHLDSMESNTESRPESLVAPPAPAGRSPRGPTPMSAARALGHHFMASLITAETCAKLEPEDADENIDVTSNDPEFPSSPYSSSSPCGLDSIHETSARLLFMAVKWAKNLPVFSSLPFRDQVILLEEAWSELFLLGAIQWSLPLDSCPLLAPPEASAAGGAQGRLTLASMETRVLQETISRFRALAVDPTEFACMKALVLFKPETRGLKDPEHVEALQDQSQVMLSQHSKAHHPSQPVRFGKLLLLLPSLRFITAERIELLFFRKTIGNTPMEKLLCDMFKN
NR2E3 ag-2: inhibitors of NR2E3-RetCOR corepressor binding, primary screen, NR2E3 agonist project, biochemical, TR-FRET, GST-NR2E3, biotin-RetCOR; Photoreceptor-specific nuclear receptor (Homo sapiens), Q9Y5X4; 1536-well; inhibition of corepressor binding, % at 4.78 µM; 320,000 tested, 0.12% active;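 active means percent inhibition above the cutoff of mean plus 3 SD of all tested compounds, set per screening campaign, cut at about 20% in these data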;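 further: 0% = DMSO wells and 100% = biotin wells as full block of FRET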
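System: GST-tagged NR2E3 plus biotinylated RetCOR corepressor; Amount: 1.35 nM GST-tagged NR2E3 final; Dosing: single nominal compound dose of 4.8 µM; Schedule: 5 h incubation at 4 °C; Technique: TR-FRET with europium anti-GST and streptavidin-D2, 340 nm excitation; Controls: biotin wells as high control, 0.6% DMSO wells as low control.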
Jurkat NFkB conf: PMA/ionomycin-induced NF-kB reporter inhibitors, Jurkat retest, confirmation, T-cell NF-kB inhibitor project, cell-based, luminescence, single concentration. shares compounds with Jurkat NFkB inh. AID 435020, 2010. inhibition, % at 4 µM. Jurkat NF-kB luciferase, 16 h. 2,700 tested, 27% active;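 active means inhibition reaching about 45% at 4 µM in either replicate, limit read from the data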;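 further: plate controls were PMA/ionomycin stimulated DMSO wells for no effect and unstimulated DMSO wells for full effect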
Numbers without * were called inactive; x = not tested or not shown; [ ] = dose if it differs, or a comment. A selection: hits, their analogues and other compounds. The true share with any hit is near 2.2%.

SMILES	FGF22 binding	697 NFkB inh	Jurkat NFkB inh	miR122 inh	NR2E3 ag-1	NR2E3 ag-2	Jurkat NFkB conf
CCCc1c(C(=O)OCC)[nH]c2c1C(=O)CCC2	0	-17	-9	2	-8	3	x
C[C@H]1CN([C@@H](C)CO)C(=O)c2cccc(NS(=O)(=O)c3ccccc3)c2O[C@H]1CN(C)C	0	x	x	-4[16.7 µM]	x	x	x
Cc1ccc(-c2cc(C(=O)N3CCCCCC3)no2)cc1	0	-229	-182	-1	-165	5	-115
Cc1cc(C)c(S(=O)(=O)Nc2ccc3c4c(cccc24)CC3)c(C)c1	x	-68	58*	111*	46	5	45
Cc1cccc(-c2cc3nc4c(c(N5CCOCC5)n3n2)CCCC4)c1	0	-235	-90	-7	-151	-2	x
Cc1onc(-c2ccccc2)c1C(=O)Nc1cc(C(F)(F)F)ccc1N1CCOCC1	x	-52	56*	82	-32	0	29
O=C(C#Cc1ccccc1)Nc1cccc(F)c1	1	-100	73*	x	-39	3	-46
O=C(C[C@H]1C[C@H]2c3cc(NC(=O)NC4CCCC4)ccc3O[C@H]2[C@@H](CO)O1)NCc1ccc(Cl)cc1	0	x	x	5[16.7 µM]	x	x	x
CO[C@@H]1CN(C)C(=O)c2cc(NS(C)(=O)=O)ccc2OC[C@H](C)N(Cc2nccs2)C[C@@H]1C	0	x	x	15[16.7 µM]	x	x	x
Cc1ccc(S(=O)(=O)N(C)S(=O)(=O)c2ccc(C)cc2)cc1	0	14	9	x	7	4	x
CC(=O)Nc1ccc(NC(=O)COC(=O)C2(c3ccc(Cl)cc3)CCCC2)cc1	x	8	-5	x	-25	0	x
COc1ccc(S(=O)(=O)N2N=C(C)Oc3ccccc3C2=O)cc1	x	-28	53*	123*	-79	0	44
Cc1cc(C(=O)Nc2cccc3c2O[C@@H](CN(C)C)[C@@H](C)CN([C@H](C)CO)C3=O)n(C)n1	0	x	x	3[16.7 µM]	x	x	x
N#Cc1ccccc1Cn1cc(/C=N/Nc2ccc([N+](=O)[O-])cn2)c2ccccc21	1	-15	67*	6	29	3	-6
Cc1ccc2c(c1)sc(-c1ccc(N(C)C)cc1)[n+]2C	0	15	93*	x	-104	1	73*
C=C(C)COc1ccc(-c2n[nH]c(C)c2Oc2ccccc2OC)c(O)c1	x	1	8	31	-7	2	x
CCN(C(=O)CSc1nc2cc(Cl)ccc2c(=O)n1CC(C)C)C1CCS(=O)(=O)C1 (stereo not given)	0	-12	-2	3	-13	-1	x
C[C@@H]1CN([C@H](C)CO)C(=O)Cc2cc(NC(=O)Nc3ccccc3)ccc2O[C@@H]1CN(C)C(=O)Nc1ccccc1	0	x	x	-1[16.7 µM]	x	x	x
c1ccc(-c2cccc(-c3ccccn3)n2)nc1	0	-5	92*	-19	-21	2	83*
C[C@@H]1CN([C@H](C)CO)C(=O)Cc2cc(NC(=O)C3CC3)ccc2O[C@H]1CN(C)Cc1ccncc1	0	x	x	-2[16.7 µM]	x	x	x
C[C@@H]1CN([C@H](C)CO)C(=O)CCCn2cc(nn2)CO[C@@H]1CN(C)S(=O)(=O)c1ccc(Oc2ccccc2)nc1	0	x	x	x	x	x	x
N#C[C@@H]1[C@@H](c2ccccc2-c2ccccc2F)[C@@H](CO)N1C(=O)C1CCC1	1	x	x	x	x	x	x
Cc1ccc(O)c(N/C=C/C(=O)c2ccc(F)cc2)c1	0	-50	85*	-1	-65	0	14
Cc1ccc(C2=NN(C(=O)CSc3nccn3C)C(c3ccco3)C2)cc1 (stereo not given)	0	8	63*	x	-40	3	20
COc1ccc(/C=N\NC(=O)c2cccc(F)c2)cc1COc1ccccc1	0	12	52*	57	-48	-1	53*
SMILES	FGF22 binding	697 NFkB inh	Jurkat NFkB inh	miR122 inh	NR2E3 ag-1	NR2E3 ag-2	Jurkat NFkB conf
Cc1ccc(C(=O)CCNc2ccc(F)c(Cl)c2)o1	x	-27	73*	-6	-19	-1	-1
CC(C)CC#Cc1cnc2c(c1)C(=O)N([C@H](C)CO)C[C@@H](C)[C@H](CN(C)Cc1ccc(F)cc1)O2	0	x	x	4[16.7 µM]	x	x	x
CCCNC(=O)N[C@@H]1CC[C@H](CC(=O)NCCc2ccccc2)O[C@H]1CO	0	x	x	-19[16.7 µM]	x	x	x
O=C(NCC1(c2ccccc2)CCCC1)c1ccccc1Br	0	-7	-13	x	3	-1	x
COCC#Cc1ccc([C@@H]2[C@@H](CO)N3CCCCN(S(=O)(=O)c4ccccc4F)C[C@@H]23)cc1	0	x	x	-11[16.7 µM]	x	x	x
C[C@@H]1CN([C@@H](C)CO)C(=O)c2cc(C#C[C@@H](C)O)cnc2O[C@@H]1CN(C)Cc1ccccn1	0	x	x	2[16.7 µM]	x	x	x
COc1ccc(N2CCc3c(C)nc4c(OC)cccc4c32)cc1	0	-124	64*	x	-15	1	31
Cc1ccccc1C=Nc1ccccc1C(N)=O	x	2	54*	9	-19	-2	11
COc1ccc(C(=O)N/N=C/c2ccc(OC)c(COc3c(F)c(F)cc(F)c3F)c2)cc1	0	-4	3	x	0	x	x
O=C(CN1CCOCC1)N1CCCCN2[C@H](C1)[C@H](c1ccc(/C=C/c3ccccc3)cc1)[C@@H]2CO	0	x	x	8[16.7 µM]	x	x	x
COc1ccc(/C=C/C(=O)c2cc(F)ccc2OC(=O)c2ccccc2C)cc1OC	0	-98	60*	70	-30	-1	9
CN(C)CC(=O)Nc1ccc2c(c1)[C@H]1C[C@H](CC(=O)NCc3ccc(Cl)cc3)O[C@@H](CO)[C@H]1O2	0	x	x	-3[16.7 µM]	x	x	x
Cc1cccc(Nc2nc(-c3ccc(F)cc3)cs2)n1	0	-210	-129	-1	-122	0	x
Cc1ccc(CN2CCSc3ccc(C(=O)NCCCN4CCN(C)CC4)cc32)cc1	0	-9	-5	x	0	6	x
COc1ccc(S(=O)(=O)NC2CC3CCC2C3)cc1 (stereo not given)	0	-6	-2	41	15	-5	x
CCOc1ccc(NS(=O)(=O)c2cc(NC(=O)c3ccc(C)cc3)ccc2Cl)cc1	x	-148	53*	x	-59	-2	34
C[C@@H]1CN([C@H](C)CO)S(=O)(=O)c2ccc(C3=CCCC3)cc2O[C@@H]1CN(C)C(=O)C1CCCCC1	-1	x	x	20[16.7 µM]	x	x	x
